# Tested on: Fibroblast
# Test: Multiplex assay against human fibroblast
# Assay type: toxicity, cell-based
# Method in brief: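 Live cells were stained at seeding with Hoechst33342, BioTracker Green Microtubule Cytoskeleton Dye, MitoTracker Red and Annexin V Alexa Fluor 680. Following compound addition, they were imaged on a CQ1 microscope at 37°C and 5% CO2 and gated by CellPathfinder machine learning into Hoechst high-intensity objects or normal cells, with normal cells split into healthy, pyknosed or fragmented nuclei and pyknosed cells into mitotic or apoptotic. Tubulin, mitochondrial-mass and membrane-permeability phenotypes are per cents of healthy-nucleus cells.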
# [1] = 12 h, 1 µM, compound concentration 1 uM, replicate 1
# [2] = 12 h, 1 µM, compound concentration 1 uM, replicate 2
# [3] = 12 h, 10 µM, compound concentration 10 uM, replicate 1
# [4] = 12 h, 10 µM, compound concentration 10 uM, replicate 2
# [5] = 24 h, 1 µM, compound concentration 1 uM, replicate 1
# [6] = 24 h, 1 µM, compound concentration 1 uM, replicate 2
# [7] = 24 h, 10 µM, compound concentration 10 uM, replicate 1
# [8] = 24 h, 10 µM, compound concentration 10 uM, replicate 2
# [9] = 48 h, 1 µM, compound concentration 1 uM, replicate 1
# [10] = 48 h, 1 µM, compound concentration 1 uM, replicate 2
# [11] = 48 h, 10 µM, compound concentration 10 uM, replicate 1
# [12] = 48 h, 10 µM, compound concentration 10 uM, replicate 2
compound,measurement,setting,value
CN[C@@H](C)C(=O)N[C@H](C(=O)N1CCC[C@H]1C(=O)Nc1snnc1-c1ccccc1)C1CCCCC1 [GDC-0152],Population Apoptotic (%),[1],70%
same,Population Fragmented Nuclei (%),[1],14%
same,Population Healthy Nuclei (%),[1],68%
same,Population Hoechst High Intensity Objects (%),[1],4%
same,Population Membrane Permeable-Phenotype (%),[1],1%
same,Population Mitochondria Different-Phenotype (%),[1],6%
same,Population Mitotic Cells (%),[1],30%
same,Population Normal (%),[1],95%
same,Population Pyknosed Nuclei (%),[1],16%
same,Population Tubulin-Different-Phenotype (%),[1],38%
same,Total Cell Count,[1],127
same,Population Apoptotic (%),[2],33%
same,Population Fragmented Nuclei (%),[2],16%
same,Population Healthy Nuclei (%),[2],56%
same,Population Hoechst High Intensity Objects (%),[2],6%
same,Population Membrane Permeable-Phenotype (%),[2],6%
same,Population Mitochondria Different-Phenotype (%),[2],9%
same,Population Mitotic Cells (%),[2],66%
same,Population Normal (%),[2],93%
same,Population Pyknosed Nuclei (%),[2],26%
same,Population Tubulin-Different-Phenotype (%),[2],62%
same,Total Cell Count,[2],121
same,Population Apoptotic (%),[3],38%
same,Population Fragmented Nuclei (%),[3],17%
same,Population Healthy Nuclei (%),[3],59%
same,Population Hoechst High Intensity Objects (%),[3],6%
same,Population Membrane Permeable-Phenotype (%),[3],0%
same,Population Mitochondria Different-Phenotype (%),[3],13%
same,Population Mitotic Cells (%),[3],61%
same,Population Normal (%),[3],93%
same,Population Pyknosed Nuclei (%),[3],22%
same,Population Tubulin-Different-Phenotype (%),[3],80%
same,Total Cell Count,[3],144
same,Population Apoptotic (%),[4],24%
same,Population Fragmented Nuclei (%),[4],26%
same,Population Healthy Nuclei (%),[4],34%
same,Population Hoechst High Intensity Objects (%),[4],10%
same,Population Mitochondria Different-Phenotype (%),[4],10%
same,Population Mitotic Cells (%),[4],75%
same,Population Normal (%),[4],90%
same,Population Pyknosed Nuclei (%),[4],39%
same,Population Tubulin-Different-Phenotype (%),[4],65%
same,Total Cell Count,[4],150
same,Population Apoptotic (%),[5],60%
same,Population Fragmented Nuclei (%),[5],20%
same,Population Healthy Nuclei (%),[5],63%
same,Population Hoechst High Intensity Objects (%),[5],2%
same,Population Membrane Permeable-Phenotype (%),[5],1%
same,Population Mitochondria Different-Phenotype (%),[5],1%
same,Population Mitotic Cells (%),[5],40%
same,Population Normal (%),[5],97%
same,Population Pyknosed Nuclei (%),[5],16%
same,Population Tubulin-Different-Phenotype (%),[5],30%
same,Total Cell Count,[5],123
same,Population Apoptotic (%),[6],37%
same,Population Fragmented Nuclei (%),[6],22%
same,Population Healthy Nuclei (%),[6],55%
same,Population Hoechst High Intensity Objects (%),[6],9%
same,Population Membrane Permeable-Phenotype (%),[6],2%
same,Population Mitochondria Different-Phenotype (%),[6],11%
same,Population Mitotic Cells (%),[6],62%
same,Population Normal (%),[6],90%
same,Population Pyknosed Nuclei (%),[6],22%
same,Population Tubulin-Different-Phenotype (%),[6],61%
same,Total Cell Count,[6],133
same,Population Apoptotic (%),[7],67%
same,Population Fragmented Nuclei (%),[7],14%
same,Population Healthy Nuclei (%),[7],58%
same,Population Hoechst High Intensity Objects (%),[7],5%
same,Population Membrane Permeable-Phenotype (%),[7],0%
same,Population Mitochondria Different-Phenotype (%),[7],21%
same,Population Mitotic Cells (%),[7],32%
same,Population Normal (%),[7],94%
same,Population Pyknosed Nuclei (%),[7],26%
same,Population Tubulin-Different-Phenotype (%),[7],83%
same,Total Cell Count,[7],135
same,Population Apoptotic (%),[8],41%
same,Population Fragmented Nuclei (%),[8],33%
same,Population Healthy Nuclei (%),[8],34%
same,Population Hoechst High Intensity Objects (%),[8],8%
same,Population Membrane Permeable-Phenotype (%),[8],16%
same,Population Mitochondria Different-Phenotype (%),[8],22%
same,Population Mitotic Cells (%),[8],58%
same,Population Normal (%),[8],91%
same,Population Pyknosed Nuclei (%),[8],31%
same,Population Tubulin-Different-Phenotype (%),[8],68%
same,Total Cell Count,[8],157
same,Population Apoptotic (%),[9],47%
same,Population Fragmented Nuclei (%),[9],23%
same,Population Healthy Nuclei (%),[9],60%
same,Population Hoechst High Intensity Objects (%),[9],1%
same,Population Membrane Permeable-Phenotype (%),[9],0%
same,Population Mitochondria Different-Phenotype (%),[9],1%
same,Population Mitotic Cells (%),[9],52%
same,Population Normal (%),[9],98%
same,Population Pyknosed Nuclei (%),[9],16%
same,Population Tubulin-Different-Phenotype (%),[9],48%
same,Total Cell Count,[9],132
same,Population Apoptotic (%),[10],57%
same,Population Fragmented Nuclei (%),[10],38%
same,Population Healthy Nuclei (%),[10],44%
same,Population Hoechst High Intensity Objects (%),[10],5%
same,Population Membrane Permeable-Phenotype (%),[10],2%
same,Population Mitochondria Different-Phenotype (%),[10],14%
same,Population Mitotic Cells (%),[10],42%
same,Population Normal (%),[10],94%
same,Population Pyknosed Nuclei (%),[10],17%
same,Population Tubulin-Different-Phenotype (%),[10],67%
same,Total Cell Count,[10],159
same,Population Apoptotic (%),[11],76%
same,Population Fragmented Nuclei (%),[11],23%
same,Population Healthy Nuclei (%),[11],45%
same,Population Hoechst High Intensity Objects (%),[11],6%
same,Population Membrane Permeable-Phenotype (%),[11],0%
same,Population Mitochondria Different-Phenotype (%),[11],22%
same,Population Mitotic Cells (%),[11],23%
same,Population Normal (%),[11],93%
same,Population Pyknosed Nuclei (%),[11],31%
same,Population Tubulin-Different-Phenotype (%),[11],81%
same,Total Cell Count,[11],145
same,Population Apoptotic (%),[12],44%
same,Population Fragmented Nuclei (%),[12],39%
same,Population Healthy Nuclei (%),[12],42%
same,Population Membrane Permeable-Phenotype (%),[12],19%
same,Population Mitochondria Different-Phenotype (%),[12],17%
same,Population Mitotic Cells (%),[12],55%
same,Population Pyknosed Nuclei (%),[12],18%
same,Population Tubulin-Different-Phenotype (%),[12],88%
same,Total Cell Count,[12],159
